Converted amounts (≈) assume the structure as drawn. The source made the active and inactive calls. The calls are words filed in the database; no cut-off is given here.
Legend:
Rhizopus arrhizus [1] = experiment: Antifungal activity against drug-susceptible Rhizopus oryzae UTHSC 03-112 by broth microdilution method; type: functional
Procedure, shortened: (§1)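 Broth microdilution MIC in µg/ml, run per the CLSI (formerly NCCLS) guideline for filamentous fungi, M38-A2.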

Rhizopus arrhizus [2] = experiment: Antifungal activity against drug-intermediate Rhizopus oryzae UTHSC 03-3165 by broth microdilution method; type: functional; procedure, shortened: as §1
Rhizopus arrhizus [3] = experiment: Antifungal activity against drug-intermediate Rhizopus oryzae UTHSC 05-3032 after 24 to 48 hrs; type: functional
Rhizopus arrhizus [4] = experiment: Antifungal activity against drug-susceptible Rhizopus oryzae UTHSC 06-89 infected in OF1 mouse assessed as reduction in kidney fungal load at 10-30 mg/kg, po bid; type: functional, organism-based
Rhizopus arrhizus [5] = experiment: Antifungal activity against drug-susceptible Rhizopus oryzae UTHSC 06-4336 by broth microdilution method; type: functional
Procedure, shortened: (§2)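 Posaconazole MIC in ug/ml, determined by broth microdilution following the CLSI guidelines for moulds (M38-A2).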

Rhizopus arrhizus [6] = experiment: Antifungal activity against drug-susceptible Rhizopus oryzae UTHSC 03-51 infected in OF1 mouse assessed as increase in mouse survival at 20-30 mg/kg, po bid treated 24 hrs after fungal infection; type: functional, organism-based
Procedure, shortened: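 Male OF1 mice (30 g) immunosuppressed 1 day before infection with cyclophosphamide 200 mg/kg i.p. plus 5-fluorouracil 150 mg/kg i.v.; challenged i.v. via tail vein with 2 × 10^4 CFU; oral gavage twice daily for 7 days from 24 h post-challenge; ceftazidime 5 mg/day s.c. days 1–7; untreated controls; 10 mice/group; survival checked daily to day 20.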

Rhizopus arrhizus [7] = experiment: Antifungal activity against drug-intermediate Rhizopus oryzae UTHSC 03-3165 after 24 to 48 hrs; type: functional
Rhizopus arrhizus [8] = experiment: Antifungal activity against drug-susceptible Rhizopus oryzae UTHSC 06-89 by broth microdilution method; type: functional
Rhizopus arrhizus [9] = experiment: Antifungal activity against drug-susceptible Rhizopus oryzae UTHSC 03-547 by broth microdilution method; type: functional
Procedure, shortened: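 CLSI broth microdilution for filamentous fungi (M38-A2); MIC recorded in µg/ml against clinical isolates; breakpoints applied at 24 h.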

Rhizopus arrhizus [10] = experiment: Antifungal activity against drug-susceptible Rhizopus oryzae UTHSC 06-434 at 5 ug by disk diffusion assay; type: functional; conditions: read-out: DIZ
Procedure, shortened: (§3)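 Neo-Sensitabs tablet diffusion on Mueller-Hinton agar, run per the mould guidelines. Tablets are 9 mm in diameter and carry 5 ug posaconazole. The read-out is the inhibition zone diameter in mm.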

Rhizopus arrhizus [11] = experiment: Antifungal activity against drug-susceptible Rhizopus oryzae UTHSC 05-2447 after 24 to 48 hrs; type: functional
Procedure, shortened: (§4)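 Minimum fungicidal concentration: 20 µl from each microdilution well showing complete inhibition (optically clear) plated on potato dextrose agar, incubated 35°C for 24 to 48 h; MFC taken as lowest drug concentration giving no growth.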

Rhizopus arrhizus [12] = experiment: Antifungal activity against drug-susceptible Rhizopus oryzae UTHSC 05-1817 after 24 to 48 hrs; type: functional; procedure, shortened: as §4
Rhizopus arrhizus [13] = experiment: Antifungal activity against drug-intermediate Rhizopus oryzae UTHSC 03-285 at 5 ug by disk diffusion assay; type: functional; conditions: read-out: DIZ
Procedure, shortened: (§5)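 Neo-Sensitabs tablet diffusion on Mueller-Hinton agar, following the guidelines for molds. Tablets were 9 mm in diameter and held 5 µg of drug. The read-out was inhibition zone diameter in mm.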

Rhizopus arrhizus [14] = experiment: Antifungal activity against drug-intermediate Rhizopus oryzae UTHSC 04-3109 infected in OF1 mouse assessed as reduction in brain fungal load at 10-30 mg/kg, po bid treated 24 hrs after fungal infection; type: functional, organism-based
Procedure, shortened: (§6)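 Tissue burden in immunosuppressed male OF1 mice, using cyclophosphamide 200 mg/kg i.p. plus 5-fluorouracil 150 mg/kg i.v. on day −1. Mice received 2 × 10^4 CFU i.v. by tail vein, then oral gavage at 10, 20 or 30 mg/kg BID from 24 h post-challenge, with ceftazidime cover; untreated controls. Groups of 10 were killed on day 4. Kidneys and brains were homogenized in 2 ml saline, serially diluted 10-fold, plated on PDA and counted after 24 h at 35°C.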

Rhizopus arrhizus [15] = experiment: Antifungal activity against drug-intermediate Rhizopus oryzae UTHSC 03-285 by broth microdilution method; type: functional; procedure, shortened: as §1
Rhizopus arrhizus [16] = experiment: Antifungal activity against drug-susceptible Rhizopus oryzae UTHSC 02-2882 infected in OF1 mouse assessed as reduction in kidney fungal load at 10-30 mg/kg, po bid; type: functional, organism-based; procedure, shortened: as §6
Rhizopus arrhizus [17] = experiment: Antifungal activity against drug-susceptible Rhizopus oryzae UTHSC 06-4133 at 5 ug by disk diffusion assay; type: functional; conditions: read-out: DIZ; procedure, shortened: as §3
Rhizopus arrhizus [18] = experiment: Antifungal activity against drug-susceptible Rhizopus oryzae UTHSC 06-3913 at 5 ug by disk diffusion assay; type: functional; conditions: read-out: DIZ; procedure, shortened: as §3
Rhizopus arrhizus [19] = experiment: Antifungal activity against drug-susceptible Rhizopus oryzae UTHSC 06-329 after 24 to 48 hrs; type: functional
Procedure, shortened: (§7)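 Minimum fungicidal concentration taken from the broth microdilution plates. From each well with complete inhibition (optically clear), 20 ul is plated on potato dextrose agar. Plates are incubated at 35°C for 24 to 48 h. The MFC is the lowest drug concentration giving no growth.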

Rhizopus arrhizus [20] = experiment: Antifungal activity against drug-intermediate Rhizopus oryzae UTHSC 05-114 by broth microdilution method; type: functional; procedure, shortened: as §1
Rhizopus arrhizus [21] = experiment: Antifungal activity against drug-susceptible Rhizopus oryzae UTHSC 06-3913 after 24 to 48 hrs; type: functional; procedure, shortened: as §7
Rhizopus arrhizus [22] = experiment: Antifungal activity against drug-susceptible Rhizopus oryzae UTHSC 05-3580 after 24 to 48 hrs; type: functional; procedure, shortened: as §7
Rhizopus arrhizus [23] = experiment: Antifungal activity against drug-susceptible Rhizopus oryzae UTHSC 06-4152 at 5 ug by disk diffusion assay; type: functional; conditions: read-out: DIZ; procedure, shortened: as §3
Rhizopus arrhizus [24] = experiment: Antifungal activity against drug-susceptible Rhizopus oryzae UTHSC 06-1080 after 24 to 48 hrs; type: functional; procedure, shortened: as §7
Rhizopus arrhizus [25] = experiment: Antifungal activity against drug-intermediate Rhizopus oryzae UTHSC 07-365 infected in OF1 mouse assessed as reduction in brain fungal load at 10-30 mg/kg, po bid treated 24 hrs after fungal infection; type: functional, organism-based; procedure, shortened: as §6
Rhizopus arrhizus [26] = experiment: Antifungal activity against drug-susceptible Rhizopus oryzae UTHSC 03-547 at 5 ug by disk diffusion assay; type: functional; conditions: read-out: DIZ
Procedure, shortened: (§8)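 Neo-Sensitabs tablet diffusion on Mueller-Hinton agar, following guidelines for molds; 9 mm tablets containing 5 µg posaconazole; inhibition zone diameter measured in mm; zone breakpoints applied at 24 h.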

Rhizopus arrhizus [27] = experiment: Antifungal activity against drug-susceptible Rhizopus oryzae UTHSC 03-511 at 5 ug by disk diffusion assay; type: functional; conditions: read-out: DIZ; procedure, shortened: as §8
Rhizopus arrhizus [28] = experiment: Antifungal activity against drug-susceptible Rhizopus oryzae UTHSC 2868 by broth microdilution method; type: functional
Rhizopus arrhizus [29] = experiment: Antifungal activity against drug-susceptible Rhizopus oryzae UTHSC 06-434 by broth microdilution method; type: functional; procedure, shortened: as §2
Rhizopus arrhizus [30] = experiment: Antifungal activity against drug-susceptible Rhizopus oryzae UTHSC 04-1241 at 5 ug by disk diffusion assay; type: functional; conditions: read-out: DIZ; procedure, shortened: as §8
Rhizopus arrhizus [31] = experiment: Antifungal activity against drug-intermediate Rhizopus oryzae UTHSC 04-3109 by broth microdilution method; type: functional; procedure, shortened: as §1
Rhizopus arrhizus [32] = experiment: Antifungal activity against drug-susceptible Rhizopus oryzae UTHSC 05-2975 after 24 to 48 hrs; type: functional; procedure, shortened: as §4
Rhizopus arrhizus [33] = experiment: Antifungal activity against drug-susceptible Rhizopus oryzae UTHSC 06-2374 by broth microdilution method; type: functional; procedure, shortened: as §2
Rhizopus arrhizus [34] = experiment: Antifungal activity against drug-susceptible Rhizopus oryzae UTHSC 03-511 after 24 to 48 hrs; type: functional; procedure, shortened: as §4
Rhizopus arrhizus [35] = experiment: Antifungal activity against drug-susceptible Rhizopus oryzae UTHSC 03-112 at 5 ug by disk diffusion assay; type: functional; conditions: read-out: DIZ; procedure, shortened: as §5
Rhizopus arrhizus [36] = experiment: Antifungal activity against drug-susceptible Rhizopus oryzae UTHSC 06-4336 at 5 ug by disk diffusion assay; type: functional; conditions: read-out: DIZ; procedure, shortened: as §3

CC[C@@H]([C@H](C)O)n1ncn(-c2ccc(N3CCN(c4ccc(OC[C@@H]5CO[C@@](Cn6cncn6)(c6ccc(F)cc6F)C5)cc4)CC3)cc2)c1=O [POSACONAZOLE]
MIC (Rhizopus arrhizus [1]): 0.5 µg/mL (≈ 0.713 µM) | MIC (Rhizopus arrhizus [2]): 2 µg/mL (≈ 2.85 µM) | MFC (Rhizopus arrhizus [3]): > 16 µg/mL | Activity (Rhizopus arrhizus [4]): Active | MIC (Rhizopus arrhizus [5]): 0.5 µg/mL (≈ 0.713 µM) | Activity (Rhizopus arrhizus [6]): Active | MFC (Rhizopus arrhizus [7]): 16 µg/mL (≈ 22.8 µM) | MIC (Rhizopus arrhizus [8]): 0.25 µg/mL (≈ 0.357 µM) | MIC (Rhizopus arrhizus [9]): 0.25 µg/mL (≈ 0.357 µM) | zone of inhibition at 5 µg/disc (Rhizopus arrhizus [10]): 15 mm | MFC (Rhizopus arrhizus [11]): 1 µg/mL (≈ 1.43 µM) | MFC (Rhizopus arrhizus [12]): 2 µg/mL (≈ 2.85 µM) | zone of inhibition at 5 µg/disc (Rhizopus arrhizus [13]): 15 mm | Activity (Rhizopus arrhizus [14]): inactive | MIC (Rhizopus arrhizus [15]): 2 µg/mL (≈ 2.85 µM) | Activity (Rhizopus arrhizus [16]): Active | zone of inhibition at 5 µg/disc (Rhizopus arrhizus [17]): 23 mm | zone of inhibition at 5 µg/disc (Rhizopus arrhizus [18]): 20 mm | MFC (Rhizopus arrhizus [19]): 0.5 µg/mL (≈ 0.713 µM) | MIC (Rhizopus arrhizus [20]): 2 µg/mL (≈ 2.85 µM) | MFC (Rhizopus arrhizus [21]): 4 µg/mL (≈ 5.71 µM) | MFC (Rhizopus arrhizus [22]): 1 µg/mL (≈ 1.43 µM) | zone of inhibition at 5 µg/disc (Rhizopus arrhizus [23]): 22 mm | MFC (Rhizopus arrhizus [24]): > 16 µg/mL | Activity (Rhizopus arrhizus [25]): inactive | zone of inhibition at 5 µg/disc (Rhizopus arrhizus [26]): 25 mm | zone of inhibition at 5 µg/disc (Rhizopus arrhizus [27]): 22 mm | MIC (Rhizopus arrhizus [28]): 1 µg/mL (≈ 1.43 µM) | MIC (Rhizopus arrhizus [29]): 1 µg/mL (≈ 1.43 µM) | zone of inhibition at 5 µg/disc (Rhizopus arrhizus [30]): 22 mm | MIC (Rhizopus arrhizus [31]): 2 µg/mL (≈ 2.85 µM) | MFC (Rhizopus arrhizus [32]): 2 µg/mL (≈ 2.85 µM) | MIC (Rhizopus arrhizus [33]): 0.5 µg/mL (≈ 0.713 µM) | MFC (Rhizopus arrhizus [34]): 1 µg/mL (≈ 1.43 µM) | zone of inhibition at 5 µg/disc (Rhizopus arrhizus [35]): 20 mm | zone of inhibition at 5 µg/disc (Rhizopus arrhizus [36]): 20 mm

Reference: ChEMBL document CHEMBL1255417, “Correlation between in vitro activity of posaconazole and in vivo efficacy against Rhizopus oryzae infection in mice” (Antimicrob Agents Chemother, 2010)
